Screening data (PubChem BioAssay)
PfM18AAP inh: PfM18AAP enzyme inhibition; inhibition, % at 7.35 µM; 290,000 compounds, 1.2% hits; recombinant PfM18AAP, H-Glu-NHMec fluorogenic cleavage; AID 1822;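 active means inhibition above the campaign mean inhibition over all tested compounds plus 3 SD, cut at about 28% in these data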
PfGluPho inh: PfG6PD (Plasmodium falciparum) enzyme inhibition. inhibition, % at 20 µM. 350,000 compounds, 0.78% hits. AID 504690. PfGluPho enzyme, NADPH resazurin-diaphorase fluorescence;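 active means inhibition reaching at least a set limit at 20 µM in the primary screen, cut at about 59% in these data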
APOBEC3G inh: APOBEC3G (human) deaminase inhibition; 330,000 compounds, 0.28% hits; inhibition, % at 20 µM; Q9HC16; recombinant A3G, ssDNA deamination FAM/TAMRA fluorescence; AID 493012;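 active means inhibition of at least 40% at 20 µM, with no more than 30% in the related APOBEC3A deaminase screen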
Target sequence (Q9HC16 whole entry, looked up): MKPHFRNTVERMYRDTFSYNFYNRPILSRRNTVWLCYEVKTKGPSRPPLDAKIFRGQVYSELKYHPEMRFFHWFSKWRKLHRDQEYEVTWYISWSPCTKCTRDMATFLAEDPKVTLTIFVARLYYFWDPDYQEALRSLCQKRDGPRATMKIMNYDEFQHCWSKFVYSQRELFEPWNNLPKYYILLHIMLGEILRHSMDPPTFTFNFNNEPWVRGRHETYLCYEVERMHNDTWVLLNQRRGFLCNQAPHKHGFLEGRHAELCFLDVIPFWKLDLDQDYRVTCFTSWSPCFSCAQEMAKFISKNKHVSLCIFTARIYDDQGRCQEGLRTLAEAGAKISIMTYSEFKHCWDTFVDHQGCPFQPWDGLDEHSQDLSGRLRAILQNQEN
HKDC1 inh: inhibitors of human hexokinase HKDC1 | recombinant HKDC1, G6PDH/diaphorase resazurin coupled fluorescence | inhibition, % at 20 µM | 340,000 compounds, 0.16% hits | AID 493160;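 active means inhibition above about 35% when tested at 20 µM, limit read from the data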
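System: Recombinant HKDC1 hexokinase | Amount: HKDC1 at 5 µg/mL | Reagent: Glucose with 1 mM ATP | Doses: Single 20 µM dose | Incubation: Reaction time 90 min, room temperature, protected from light | Signal: Coupled resazurin fluorescence, excitation 525 nm, emission 613 nm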
A3A deaminase: human APOBEC3A DNA deaminase inhibition; P31941; recombinant A3A, FAM/TAMRA ssDNA deamination fluorescence; inhibition, % at 20 µM; 330,000 compounds, 0.41% hits;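 active means at least 40% inhibition at 20 µM here, with at most 30% in a related deaminase screen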
UBC9 SUMO inh: SUMOylation inhibition; P63279; HTRF SUMOylation assay, SAE1/SAE2 + UBC9, in vitro; inhibition, % at 35 µM; 290,000 compounds, 0.36% hits; AID 2006; in the data active means inhibition above about 50%, passing the limit was not always enough
Target sequence (P63279 whole entry, looked up): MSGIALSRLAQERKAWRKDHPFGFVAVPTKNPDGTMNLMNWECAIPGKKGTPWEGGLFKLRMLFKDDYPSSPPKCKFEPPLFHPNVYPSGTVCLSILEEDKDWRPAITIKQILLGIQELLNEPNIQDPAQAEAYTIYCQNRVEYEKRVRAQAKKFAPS
Hits are given with their value; 0 = inactive; - = not tested or not shown. This is a sample that favours compounds with a hit; in the whole collection about 2.4% have one here.

SMILES	PfM18AAP inh	PfGluPho inh	APOBEC3G inh	HKDC1 inh	A3A deaminase	UBC9 SUMO inh
O=C(Nc1sc2c(c1C(=O)NCCO)CCCC2)c1ccco1	0	0	0	0	0	0
N#C/C(C(N)=O)=c1/ccc2c(c1)N1C3=C(CCCC3)CC3CCCCC31N=2 (stereo not given)	0	0	0	51.5	0	0
CN(C)c1ccc(NC(=O)CSc2nnc(-c3ccco3)c(-c3ccco3)n2)cc1	30.9	0	0	0	0	0
Fc1cccc2sc(Nc3nc4c(F)cccc4s3)nc12	0	0	0	0	0	0
COc1cc(C2C(C(=O)c3ccco3)=C(O)C(=O)N2Cc2ccccc2)ccc1O (stereo not given)	0	0	0	0	0	0
CCN1/C(=C/C=C/c2oc3ccc4ccccc4c3[n+]2CC)Oc2ccc3ccccc3c21	0	60	0	51	0	90
O=C(CSc1nnc(-c2ccco2)c(-c2ccco2)n1)Nc1ccccc1	31.7	0	0	0	0	0
COc1cccc(N=c2oc3c(C)ncc(CO)c3cc2C(=O)Nc2ccccc2OC)c1	0	-	-	-	-	0
CC(C)(C)Cc1nnc(NC(=O)c2ccc3c(c2)OCO3)s1	30	0	0	0	0	0
CC(C)CN(C(=O)c1ccco1)C1CCS(=O)(=O)C1 (stereo not given)	-	0	0	0	0	-
COc1ccc(NC(=O)c2cc3c(COC(C)=O)cnc(C)c3oc2=Nc2cccc(C(=O)O)c2)c(OC)c1	0	68	0	0	0	0
NC(=O)/C(=C/c1ccco1)NC(=O)c1ccc(Br)o1	29.1	0	0	0	0	-
O=C1CCC/C(=N\NC(=O)c2ccc(NS(=O)(=O)c3ccc(Br)cc3)cc2)C1	30	0	0	0	0	0
CC(=O)N(\C=C/C=C/C=C1\Sc2ccccc2C1=O)c1ccccc1	0	0	0	0	0	69
COc1ccc(NC(=O)CSc2nnc(-c3ccco3)c(-c3ccco3)n2)cc1OC	31.0	0	0	0	0	0
Cc1ccc(S(=O)(=O)C(C#N)c2nc3ccccc3nc2N2CCC(C)CC2)cc1 (stereo not given)	0	0	-	0	-	81
CCOc1ccc(C(=O)NC(=S)Nc2ccc(N3CCCCC3)cc2)cc1[N+](=O)[O-]	0	64	0	0	0	0
COc1ccc(/C=N/NC(=S)Nc2cccc(C(=O)O)c2)cc1	30	0	0	0	0	0
O=C(CCc1nc2ccccc2c(=O)[nH]1)Nc1ccc(F)c([N+](=O)[O-])c1	0	0	0	0	0	0
CN1C(=O)/C(=C/c2ccc(O)c([N+](=O)[O-])c2)NC1=S	0	0	0	0	0	0
O=C(NNc1nc2c(F)cccc2s1)c1cc(=O)c2ccccc2o1	30	0	0	0	0	0
Cc1ccc2nc3c(c(C(=O)O)c2c1)CCC3	0	0	0	0	0	0
O=[N+]([O-])c1ccccc1N/N=C/c1cccc(O)c1O	30	0	0	0	0	0
COc1ccc2c(=O)c(-c3ccc4c(c3)OCO4)coc2c1	0	0	0	0	0	0
Cc1nnc(SCC(=O)Nc2ccc3c(c2)OCCO3)n1N	0	0	0	0	0	0
SMILES	PfM18AAP inh	PfGluPho inh	APOBEC3G inh	HKDC1 inh	A3A deaminase	UBC9 SUMO inh
COc1ccc(N2CCN(C(=O)c3ccc4c(c3)NC(=O)C(CSCc3ccc(C)cc3)N4)CC2)cc1 (stereo not given)	0	-	0	-	0	0
O=C(O)CCC(=O)Nc1ccccc1C(=O)Nc1ccccc1	0	0	0	0	0	0
COc1ccc(/C(C)=N/Nc2ccc(C(=O)O)cc2)cc1OC	28.6	0	0	0	0	0
c1ccc(Nc2nc(CSc3ncn[nH]3)cs2)cc1	60	0	0	0	0	0
CCC1CCCCN1C(=O)Cn1c(=O)oc2ccccc21 (stereo not given)	28.7	0	0	0	0	0
Cc1[nH][nH]c(=O)c1C(c1ccc(-c2cccc(Cl)c2)o1)c1c(C)[nH][nH]c1=O	0	0	0	0	0	0
On1ccccc1=S	-	75	-	0	-	-
CC(=O)SC(C[N+](=O)[O-])c1cn(C(C)=O)c2ccccc12 (stereo not given)	0	63	0	0	0	0
O=C(c1cccc(S(=O)(=O)NCc2ccccc2)c1)N1CCCC1	0	0	0	0	0	0
COc1ccccc1/C=C/C(=O)OCC(=O)Nc1nnc(-c2ccccc2)o1	-	0	0	0	0	-
O=C1CSC(=S)N1c1ccc(F)c(Cl)c1	28	0	0	0	0	0
O=C(CCC(=O)Nc1nnc(C2CCCCC2)s1)Nc1ccc(F)cc1	29	0	0	0	0	0
O=C(Nc1nc(-c2ccco2)c(-c2ccco2)s1)C1CCC1	0	0	0	0	0	61
Fc1ccccc1-c1n[nH]c(=S)n1CC1CCCO1 (stereo not given)	32	0	0	0	0	0
O=[N+]([O-])c1cccc(N/N=C/c2cccc(O)c2O)c1	42	0	0	0	0	0
CCOC(=O)N1CCC(=NNc2nc3ccccc3s2)CC1	29	0	0	0	0	0
CC(OC(=O)c1ccc2ncsc2c1)C(=O)Nc1ncc(Cl)cc1Cl (stereo not given)	0	0	0	0	0	0
CN(C)CCCN1C(=O)C(=O)/C(=C(/O)c2ccc3c(c2)OCO3)C1c1ccco1 (stereo not given)	0	-	-	-	-	-
O=C(Nc1cc2c(cc1Br)OCCCO2)c1cccnc1	0	0	0	0	0	0
CC1=CC(C)(C)NC(=S)N1c1ccc(C)cc1	0	0	0	0	0	0
Cc1cc(C)nc(NC(=O)c2ccc(Br)cc2)n1	0	0	0	0	0	0
CC[C@]12c3[nH]c4ccccc4c3CCN1C(=O)C(CC(=O)NCc1ccco1)C[C@@H]2C(=O)N1CCN(C(=O)C2CC2)CC1 (stereo not given in full)	-	0	0	0	0	-
C/C(=N/Nc1ccc(C(=O)O)cc1)c1ccc(O)c(O)c1O	51.5	0	0	0	0	0
Nc1ccc(C(=O)NCCCCCCNC(=O)c2ccc(N)cc2)cc1	0	0	0	0	0	0
CCCCC(=O)NC(c1ccc(Cl)cc1Cl)c1ccc2cccnc2c1O (stereo not given)	0	0	0	0	0	0
SMILES	PfM18AAP inh	PfGluPho inh	APOBEC3G inh	HKDC1 inh	A3A deaminase	UBC9 SUMO inh
O=C(COc1ccccc1)NCC(=O)N1CCCC1	0	0	0	0	0	0
C=CCn1c(SCC(=O)c2ccc(O)c(O)c2)nnc1-c1cccc(Cl)c1	-	0	0	0	0	-
CO/N=C/C1C(=O)NN=C1c1ccccc1 (stereo not given)	0	0	0	0	0	0
Cc1ccc2sc(NNC(=O)c3cc(=O)c4ccccc4o3)nc2c1C	30	0	0	0	0	0
Cc1cc2nc3c(=O)[nH]c(=S)[nH]c3nc2cc1NC(=O)C(F)(F)F	0	0	0	0	0	60
COc1cc(/C=C(\C#N)c2ccccn2)ccc1OCc1ccc(Cl)cc1	0	0	0	0	0	0
COc1ccc(C2CC(=O)N3C(=C2C#N)SCC3(O)c2ccccc2)cc1 (stereo not given)	0	0	0	0	0	0
O=C(NNc1nc2ccccc2s1)Nc1ccccc1	29.0	0	0	0	0	0
CCN1CCN(c2ccc(S(=O)(=O)N3CCCCC3)cc2NC(=O)/C=C/c2ccc(OC)c(OC)c2)CC1	-	0	0	0	0	-
O=C(c1cc2ccccc2oc1=O)N1CCN(c2ncccn2)CC1	0	0	0	0	0	0
